In brackets after ≈: the same amount, converted by molar mass.
Columns and labels:
[1] = Binding affinity to human alpha-1-acid glycoprotein assessed as compound binding sites level by SPR; type: ADME
Method in brief: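 Ranking by SPR at 25°C. AGP was PDEA-modified and thiol-coupled to a CM5 chip; a reference surface carried no protein. Drugs at 250 µM in PBS with 5% DMSO were injected in randomized duplicates for 30 s at 50 µl/min. Responses were DMSO-calibration-corrected and normalized to a 10,000-RU immobilization level. Experiments were run in triplicate, mean ± SE.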

Staphylococcus aureus [2] = test: Antimicrobial activity against Staphylococcus aureus CIP 76.25 by microdilution method in presence of 4% human serum albumin; type: functional
Method in brief: (§1)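 Broth microdilution MICs against S. aureus CIP 76.25 by CLSI (formerly NCCLS) standard methods, run in duplicate. Each test medium was supplemented with one serum component: 50% human serum, 4% HSA, 0.1% AGP or 1.6% human gamma globulins. These levels were chosen to match normal physiological concentrations. MIC was read as in standard testing.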

Albumin [3] = target: T1, Albumin (Homo sapiens, UniProt P02768); test: Binding affinity to human serum albumin assessed as fraction of binding sites occupied by compound at 22 to 44 ug/ml by SPR; type: ADME; details: isolated protein
T1 sequence (P02768 whole entry): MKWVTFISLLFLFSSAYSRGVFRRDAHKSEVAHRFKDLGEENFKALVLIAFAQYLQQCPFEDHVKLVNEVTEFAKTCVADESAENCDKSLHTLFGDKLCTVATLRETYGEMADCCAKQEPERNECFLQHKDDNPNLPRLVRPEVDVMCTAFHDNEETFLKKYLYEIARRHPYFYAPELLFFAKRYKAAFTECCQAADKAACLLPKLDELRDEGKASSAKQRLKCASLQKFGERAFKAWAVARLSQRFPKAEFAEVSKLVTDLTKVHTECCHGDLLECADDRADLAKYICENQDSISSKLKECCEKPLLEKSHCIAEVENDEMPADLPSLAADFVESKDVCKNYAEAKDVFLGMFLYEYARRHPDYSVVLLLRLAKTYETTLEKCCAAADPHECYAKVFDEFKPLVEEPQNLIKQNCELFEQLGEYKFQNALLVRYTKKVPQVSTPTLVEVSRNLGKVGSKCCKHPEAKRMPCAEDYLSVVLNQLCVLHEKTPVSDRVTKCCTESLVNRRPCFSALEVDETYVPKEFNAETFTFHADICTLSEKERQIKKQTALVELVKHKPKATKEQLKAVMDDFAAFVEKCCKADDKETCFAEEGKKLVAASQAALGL
Method in brief: (§2)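 HSA amine-coupled on CM5 chip at 25°C, with a reference flow cell lacking protein. Compound in PBS with 5% DMSO, injected at 400 to 0.1 µM in twofold dilutions, 50 µl/min, 30 s association and 30 s dissociation. Reference-subtracted responses read 10 s into injection and DMSO-corrected. Fraction of sites occupied plotted against drug concentration from dose-response curves.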

Staphylococcus aureus [4] = test: Antimicrobial activity against Staphylococcus aureus CIP 76.25 by microdilution method in presence of 0.1% alpha-1-acid glycoprotein; type: functional; method in brief: as §1
Staphylococcus aureus [5] = test: Antimicrobial activity against Staphylococcus aureus CIP 76.25 by microdilution method in presence of 50% human serum; type: functional; method in brief: as §1
[6] = Protein binding in serum; type: ADME, cell-free; details: read-out: PB (converted)
Staphylococcus aureus [7] = test: Antimicrobial activity against Staphylococcus aureus CIP 76.25 by microdilution method; type: functional
Method in brief: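 S. aureus CIP 76.25 MICs determined in duplicate by CLSI standard broth microdilution.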

Albumin [8] = target: T1, Albumin; test: Binding affinity to first site on human serum albumin by SPR; type: ADME
Method in brief: (§3)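 SPR on a BIACORE 3000 at 25°C. HSA was amine-coupled to a CM5 chip at 40 µg/ml in 10 mM acetate, pH 5.2. Drug was injected from 400 µM to 0.1 µM in twofold dilutions in PBS with 5% DMSO at 50 µl/min, with 30 s association and 30 s dissociation. Responses were reference-subtracted, read 10 s into the injection and DMSO-corrected. Dose-response curves gave KD or fraction of sites occupied.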

Albumin [9] = target: T1, Albumin; test: Binding affinity to human serum albumin assessed as fraction of binding sites occupied by compound at 180 ug/ml by SPR; type: ADME; details: isolated protein; method in brief: as §2
Staphylococcus aureus [10] = test: Antimicrobial activity against Staphylococcus aureus CIP 76.25 by microdilution method in presence of 1.6% gamma globulin; type: functional; method in brief: as §1
Albumin [11] = target: T1, Albumin; test: Binding affinity to human serum albumin assessed as fraction of binding sites occupied by compound at 146 to 220 ug/ml by SPR; type: ADME; details: isolated protein; method in brief: as §3
Albumin [12] = target: T1, Albumin; test: Binding affinity to human serum albumin assessed as fraction of binding sites occupied by compound at 20 ug/ml by SPR; type: ADME; details: isolated protein; method in brief: as §2
Albumin [13] = target: T1, Albumin; test: Binding affinity to human serum albumin assessed as fraction of binding sites occupied by compound at 160 ug/ml by SPR; type: ADME; details: isolated protein; method in brief: as §2
Albumin [14] = target: T1, Albumin; test: Binding affinity to human serum albumin assessed as fraction of binding sites occupied by compound at 215 to 430 ug/ml by SPR; type: ADME; details: isolated protein; method in brief: as §2
Albumin [15] = target: T1, Albumin; test: Binding affinity to human serum albumin assessed as fraction of binding sites occupied by compound at 130 to 180 ug/ml by SPR; type: ADME; details: isolated protein; method in brief: as §3
Albumin [16] = target: T1, Albumin; test: Binding affinity to human serum albumin assessed as fraction of binding sites occupied by compound at 120 ug/ml by SPR; type: ADME; details: isolated protein; method in brief: as §3
Albumin [17] = target: T1, Albumin; test: Binding affinity to human serum albumin assessed as fraction of binding sites occupied by compound at 60 ug/ml by SPR; type: ADME; details: isolated protein; method in brief: as §3
Albumin [18] = target: T1, Albumin; test: Binding affinity to human serum albumin assessed as fraction of binding sites occupied by compound at 7 to 15 ug/ml by SPR; type: ADME; details: isolated protein; method in brief: as §3
Albumin [19] = target: T1, Albumin; test: Binding affinity to human serum albumin assessed as fraction of binding sites occupied by compound at >325 ug/ml by SPR; type: ADME; details: isolated protein; method in brief: as §3
Albumin [20] = target: T1, Albumin; test: Binding affinity to human serum albumin assessed as fraction of binding sites occupied by compound at 245 ug/ml by SPR; type: ADME; details: isolated protein; method in brief: as §3
Albumin [21] = target: T1, Albumin; test: Binding affinity to human serum albumin assessed as fraction of binding sites occupied by compound at 80 to 120 ug/ml by SPR; type: ADME; details: isolated protein; method in brief: as §3

Row | Structure (SMILES) | Ratio [1] | MIC (Staphylococcus aureus [2]) | MIC (Staphylococcus aureus [4]) | MIC (Staphylococcus aureus [5]) | fraction unbound [6] | MIC (Staphylococcus aureus [7]) | Kd (Albumin [8]) | MIC (Staphylococcus aureus [10]) | further results
1 | CO/N=C(\C(=O)N[C@@H]1C(=O)N2C(C(=O)O)=C(COC(C)=O)CS[C@H]12)c1csc(N)n1 [CEFOTAXIME] | < 1 | 1 µg/mL | 1 µg/mL | 4 µg/mL | 0.97 | 0.781 µg/mL (≈ 1.71 µM) | 12 µM | 2 µg/mL | Ratio (Albumin [3]): 0.5; Ratio (Albumin [9]): 1
2 | CC[C@H]1OC(=O)[C@H](C)[C@@H](O[C@H]2C[C@@](C)(OC)[C@@H](O)[C@H](C)O2)[C@H](C)[C@@H](O[C@@H]2O[C@H](C)C[C@H](N(C)C)[C@H]2O)[C@](C)(O)C[C@@H](C)C(=O)[C@H](C)[C@@H](O)[C@]1(C)O [ERYTHROMYCIN] | < 1 | 2 µg/mL | 2 µg/mL | 2 µg/mL | 0.81 | 0.195 µg/mL (≈ 0.266 µM) | 12 µM | 2 µg/mL | Ratio (Albumin [11]): 0.5
3 | CC(=O)O[C@H]1C[C@@]2(C)[C@@H](C[C@@H](O)[C@H]3[C@@]4(C)CC[C@@H](O)[C@@H](C)[C@@H]4CC[C@@]32C)/C1=C(\CCC=C(C)C)C(=O)O [FUSIDIC ACID] | < 1 | 256 µg/mL | 2 µg/mL | 1020 µg/mL | 0.03 | 0.049 µg/mL (≈ 0.0948 µM) | 12 µM | 2 µg/mL | Ratio (Albumin [12]): 0.5; Ratio (Albumin [13]): 1; Ratio (Albumin [14]): 1.5
4 | CCC[C@@H]1C[C@@H](C(=O)N[C@@H]([C@H]2O[C@H](SC)[C@H](O)[C@@H](O)[C@H]2O)[C@@H](C)O)N(C)C1 [LINCOMYCIN] | < 1 | 2 µg/mL | 2 µg/mL | 2 µg/mL | 0.25 | 0.391 µg/mL (≈ 0.962 µM) | 12 µM | 1 µg/mL | Ratio (Albumin [15]): 0.5
5 | CN(C)c1ccc(O)c2c1C[C@H]1C[C@H]3[C@H](N(C)C)C(O)=C(C(N)=O)C(=O)[C@@]3(O)C(O)=C1C2=O [MINOCYCLINE] | < 1 | 4 µg/mL | 1 µg/mL | 4 µg/mL | 0.46 | 0.195 µg/mL (≈ 0.426 µM) | 12 µM | 1 µg/mL | –
6 | CO[C@@H]1[C@@H](OC(N)=O)[C@@H](O)[C@H](Oc2ccc3c(O)c(NC(=O)c4ccc(O)c(CC=C(C)C)c4)c(=O)oc3c2C)OC1(C)C [NOVOBIOCIN] | < 1 | 256 µg/mL | 2 µg/mL | 1020 µg/mL | – | 0.049 µg/mL (≈ 0.08 µM) | 12 µM | 2 µg/mL | Ratio (Albumin [16]): 1.5; Ratio (Albumin [17]): 1; Ratio (Albumin [18]): 0.5
7 | CC1COc2c(N3CCN(C)CC3)c(F)cc3c(=O)c(C(=O)O)cn1c23 (configuration not stated) [OFLOXACIN] | – | 1 µg/mL | 1 µg/mL | 2 µg/mL | – | 0.195 µg/mL (≈ 0.54 µM) | 12 µM | 2 µg/mL | –
8 | CO[C@H]1/C=C/O[C@@]2(C)Oc3c(C)c(O)c4c(O)c(c(/C=N/N5CCN(C)CC5)c(O)c4c3C2=O)NC(=O)/C(C)=C\C=C\[C@H](C)[C@H](O)[C@@H](C)[C@@H](O)[C@@H](C)[C@H](OC(C)=O)[C@@H]1C [RIFAMPIN] | < 1 | 4 µg/mL | 1 µg/mL | 4 µg/mL | 0.36 | 0.049 µg/mL (≈ 0.0595 µM) | 12 µM | 2 µg/mL | Ratio (Albumin [19]): 1.5; Ratio (Albumin [20]): 0.5; Ratio (Albumin [21]): 1
9 | CN[C@H](CC(C)C)C(=O)N[C@H]1C(=O)N[C@@H](CC(N)=O)C(=O)N[C@H]2C(=O)N[C@H]3C(=O)N[C@H](C(=O)N[C@H](C(=O)O)c4cc(O)cc(O)c4-c4cc3ccc4O)[C@H](O)c3ccc(c(Cl)c3)Oc3cc2cc(c3O[C@@H]2O[C@H](CO)[C@@H](O)[C@H](O)[C@H]2O[C@H]2C[C@](C)(N)[C@H](O)[C@H](C)O2)Oc2ccc(cc2Cl)[C@H]1O [VANCOMYCIN] | – | – | – | – | 0.9 | 0.781 µg/mL (≈ 0.539 µM) | 12 µM | – | –

Reference: ChEMBL document CHEMBL1649135, “Use of a surface plasmon resonance method to investigate antibiotic and plasma protein interactions” (Antimicrob Agents Chemother, 2009)
